The text below walks through data of PMC9051925 (RSC Advances, 2020).

Assay [1] can be described thus: DPPH˙ radical scavenging assay. Particulars: read-out: DPPH˙ scavenging activity (EC50); 37 °C 30 min, OD 540 nm; mean ± SD. The method in brief: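 Assay mixtures were 50 μL DPPH˙ working solution in ethanol plus 50 μL test compound in DMSO (sample solutions 0.02–20 mM). Ethanol replaced DPPH˙ in sample-control and blank wells. Mixtures were incubated at 37 °C for 30 min and read at OD 540 nm, in triplicate. Scavenging rate was calculated by formula. EC50 was derived by nonlinear regression from three independent experiments.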

Another assay deals with L02 cells. Put plainly: MTT assay for H2O2-treated L02 cells. It counts as cell-based. Conditions: Homo sapiens, L02, read-out: L02 cell viability after H2O2. The essentials: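 Cells were grown in RPMI-1640 with 10% FBS at 37 °C, 5% CO2. PC12 cells were seeded at 5 × 10^5 cells per mL and incubated 16 h; L02 cells at 1 × 10^5 cells per mL, 24 h. Test compound (final 10 μM, from 20 mM DMSO stock) or DMSO was added for 0.5 h. Then 10 μL H2O2 (1 mM in medium) or medium was added for 2 h, followed by MTT for 4 h.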

Usually EC50 stands for the concentration needed to bring the measured effect to its halfway point. As usually defined, the viability is a per cent measure of how many cells are alive, often set against a control. For the compound `O=C(O)c1cc(O)c(O)c(O)c1` [GA, gallic acid], the 50% effective concentration (EC50) in assay [1] worked out at 50 ± 10 µM. Further, in the assay on L02 cells, the viability at 10 µM turned out to be 37.8%.

Consider `O=C1O[C@H]([C@@H](O)CO)C(O)=C1O` [VC, vitamin C], for which the EC50 in assay [1] turned out to be 230 ± 90 µM.
